From ChEMBL document CHEMBL1250505, “Synthesis and biological property of some novel 1,3,4-oxadiazoles” (2010) come the findings set out here.

What all share (type): functional
The subject of assay [1] is Staphylococcus aureus. Put plainly: Antibacterial activity against Staphylococcus aureus at 50 ug/ml after 24 to 48 hrs by cup-plate method. Conditions: read-out: IZ. The method, boiled down:
(§1)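 Sterile nutrient agar cooled to […] and seeded with 18-24 h sub-cultures, then poured at about 45-50 mL per dish. Wells cut with a 6 mm sterile cork borer and filled with 0.1 mL of each of two test dilutions. Plates incubated inverted at 37 °C for 24–48 h; inhibition zone diameters measured in mm. Streptomycin and procaine penicillin served as standards.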

Assay [2] concerns Staphylococcus aureus. Description: Antibacterial activity against Staphylococcus aureus at 100 ug/ml after 24 to 48 hrs by cup-plate method. Conditions: read-out: IZ. The method, boiled down:
as §1

The subject of assay [3] is Bacillus subtilis. Description: Antibacterial activity against Bacillus subtilis at 50 ug/ml after 24 to 48 hrs by cup-plate method. Particulars: read-out: IZ. The method, boiled down: as §1
Assay [4] relates to Bacillus subtilis. Put plainly: Antibacterial activity against Bacillus subtilis at 100 ug/ml after 24 to 48 hrs by cup-plate method. Conditions: read-out: IZ. The method, boiled down:
as §1

Assay [5] concerns Escherichia coli. Put plainly: Antibacterial activity against Escherichia coli at 50 ug/ml after 24 to 48 hrs by cup-plate method. Conditions: read-out: IZ. A digest of the protocol:
as §1

Assay [6] relates to Escherichia coli. Description: Antibacterial activity against Escherichia coli at 100 ug/ml after 24 to 48 hrs by cup-plate method. Particulars: read-out: IZ. The method, boiled down: as §1
The subject of assay [7] is Pseudomonas aeruginosa. Put plainly: Antibacterial activity against Pseudomonas aeruginosa at 50 ug/ml after 24 to 48 hrs by cup-plate method. Conditions: read-out: IZ. The method, boiled down: as §1
The test system of assay [8] is Pseudomonas aeruginosa. Put plainly: Antibacterial activity against Pseudomonas aeruginosa at 100 ug/ml after 24 to 48 hrs by cup-plate method. Conditions: read-out: IZ. The method, boiled down: as §1
Assay [9] deals with Mus musculus. Put plainly: Analgesic activity in albino mouse assessed as paw licking latency at 100 mg/kg after 0.5 hrs by Eddy's hot plate method. A digest of the protocol:
(§2)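 Albino mice of either sex, fasted 24 h, 6 per group. Compounds given at 100 mg/kg; control group received 2% acacia suspension, standard group pentazocine 35 mg/kg. Hot plate held at 55 ± 1 °C. Reaction time is the time to lick a hind paw or leap off the plate, recorded at 0, 30, 60, 120 and 240 min after dosing.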

Assay [10] concerns Mus musculus. Put plainly: Analgesic activity in albino mouse assessed as paw licking latency at 100 mg/kg after 1 hr by Eddy's hot plate method. The method, boiled down:
as §2

Assay [11] has as its system Mus musculus. Put plainly: Analgesic activity in albino mouse assessed as paw licking latency at 100 mg/kg after 2 hrs by Eddy's hot plate method. The method, boiled down:
as §2
On the technique in general: In hot-plate and tail-flick tests a longer latency is read as antinociception.

Assay [12] deals with Mus musculus. Put plainly: Analgesic activity in albino mouse assessed as paw licking latency at 100 mg/kg after 4 hrs by Eddy's hot plate method. A digest of the protocol:
as §2

As to `S=c1[nH]nc(-c2cccc(-c3cccc(Cl)c3)c2)o1`, the zone of inhibition at 50 µg/mL in the assay on Staphylococcus aureus [1] was 10 mm; in the assay on Bacillus subtilis [3], 13 mm; in the assay with Escherichia coli [5] it was 11 mm; in the assay with Pseudomonas aeruginosa [7], 9 mm. For the same compound, the zone of inhibition at 100 µg/mL in the assay with Staphylococcus aureus [2] amounted to 11 mm; in the assay on Bacillus subtilis [4], 9 mm; in the assay with Escherichia coli [6] it was 16 mm; in the assay on Pseudomonas aeruginosa [8] it was 14 mm. Also, the Time with Mus musculus [9] is listed as 4.71 s; in the assay on Mus musculus [10] it was 4.84 s; in the assay on Mus musculus [11], 5.01 s; in the assay on Mus musculus [12] it was 5.08 s.

As to `N#CCCCSc1nnc(-c2cccc(-c3ccccc3F)c2)o1`, the zone of inhibition at 50 µg/mL came out at 11 mm in the assay with Staphylococcus aureus [1], 12 mm in the assay with Bacillus subtilis [3], 17 mm in the assay on Escherichia coli [5] and 16 mm in the assay on Pseudomonas aeruginosa [7]. Further, the zone of inhibition at 100 µg/mL worked out at 16 mm in the assay with Staphylococcus aureus [2], 18 mm with Bacillus subtilis [4], 21 mm in the assay on Escherichia coli [6] and 20 mm in the assay on Pseudomonas aeruginosa [8]. Moreover, the Time is listed as 4.54 s with Mus musculus [9], 4.71 s in the assay on Mus musculus [10], 4.92 s with Mus musculus [11] and 4.49 s in the assay with Mus musculus [12].

As to `N#CCCCSc1nnc(-c2cccc(-c3cccc(Cl)c3)c2)o1`, the zone of inhibition at 50 µg/mL stood at 10 mm with Staphylococcus aureus [1], 8 mm with Bacillus subtilis [3], 10 mm in the assay on Escherichia coli [5] and 12 mm with Pseudomonas aeruginosa [7]. The zone of inhibition at 100 µg/mL with Staphylococcus aureus [2] was 15 mm; in the assay on Bacillus subtilis [4], 16 mm; with Escherichia coli [6], 17 mm; with Pseudomonas aeruginosa [8] it was 16 mm. Further, the Time in the assay on Mus musculus [9] is listed as 4.51 s; with Mus musculus [10] it was 4.77 s; in the assay on Mus musculus [11] it was 5.12 s; in the assay with Mus musculus [12], 4.71 s.

Turning to `COC(=O)CCCSc1nnc(-c2cccc(-c3cc(F)ccc3OC)c2)o1`, the zone of inhibition at 50 µg/mL with Staphylococcus aureus [1] was 10 mm; in the assay on Bacillus subtilis [3], 13 mm; with Escherichia coli [5], 15 mm; in the assay with Pseudomonas aeruginosa [7] it was 13 mm. Further, the zone of inhibition at 100 µg/mL is 16 mm in the assay on Staphylococcus aureus [2], 18 mm in the assay on Bacillus subtilis [4], 18 mm in the assay on Escherichia coli [6] and 19 mm with Pseudomonas aeruginosa [8]. Besides, the Time in the assay on Mus musculus [9] turned out to be 4.75 s; in the assay on Mus musculus [10] it was 5.11 s; with Mus musculus [11], 6.01 s; in the assay with Mus musculus [12], 6.01 s.

With `COC(=O)CCCSc1nnc(-c2cccc(-c3ccccc3OC)c2)o1`, the zone of inhibition at 50 µg/mL with Staphylococcus aureus [1] was 9 mm; in the assay with Bacillus subtilis [3], 11 mm; with Escherichia coli [5], 7 mm; with Pseudomonas aeruginosa [7], 18 mm. Besides, the zone of inhibition at 100 µg/mL in the assay on Staphylococcus aureus [2] is 14 mm; with Bacillus subtilis [4], 15 mm; with Escherichia coli [6] it was 16 mm; in the assay with Pseudomonas aeruginosa [8] it was 21 mm. In addition, the Time in the assay with Mus musculus [9] turned out to be 5.01 s; in the assay on Mus musculus [10] it was 5.21 s; with Mus musculus [11] it was 6.58 s; in the assay on Mus musculus [12], 6.21 s.

`COC(=O)CCCSc1nnc(-c2cccc(-c3ccccc3F)c2)o1`: the zone of inhibition at 50 µg/mL in the assay on Staphylococcus aureus [1] worked out at 15 mm; in the assay with Bacillus subtilis [3] it was 9 mm; in the assay with Escherichia coli [5], 9 mm; in the assay with Pseudomonas aeruginosa [7], 13 mm. The zone of inhibition at 100 µg/mL in the assay on Staphylococcus aureus [2] was 17 mm; in the assay on Bacillus subtilis [4] it was 16 mm; with Escherichia coli [6] it was 16 mm; in the assay with Pseudomonas aeruginosa [8], 21 mm. For the same compound, the Time with Mus musculus [9] stood at 4.53 s; in the assay with Mus musculus [10], 4.62 s; with Mus musculus [11], 4.84 s; in the assay with Mus musculus [12], 4.49 s.

On to `COC(=O)CCCSc1nnc(-c2cccc(-c3cccc(Cl)c3)c2)o1`, for which the zone of inhibition at 50 µg/mL in the assay with Staphylococcus aureus [1] was 10 mm; in the assay with Bacillus subtilis [3] it was 11 mm; in the assay with Escherichia coli [5], 18 mm; in the assay with Pseudomonas aeruginosa [7] it was 6 mm. Besides, the zone of inhibition at 100 µg/mL in the assay with Staphylococcus aureus [2] amounted to 16 mm; in the assay with Bacillus subtilis [4] it was 18 mm; in the assay with Escherichia coli [6], 19 mm; in the assay on Pseudomonas aeruginosa [8] it was 18 mm. The Time in the assay with Mus musculus [9] stood at 4.96 s; in the assay on Mus musculus [10] it was 5.36 s; in the assay with Mus musculus [11], 6.58 s; in the assay on Mus musculus [12] it was 5.59 s.

As for `COc1ccc(F)cc1-c1cccc(-c2nnc(SCCCCF)o2)c1`, the zone of inhibition at 50 µg/mL in the assay with Staphylococcus aureus [1] was 12 mm; in the assay with Bacillus subtilis [3], 10 mm; with Escherichia coli [5], 12 mm; in the assay on Pseudomonas aeruginosa [7], 7 mm. Besides, the zone of inhibition at 100 µg/mL with Staphylococcus aureus [2] came out at 15 mm; in the assay on Bacillus subtilis [4] it was 17 mm; with Escherichia coli [6] it was 19 mm; with Pseudomonas aeruginosa [8] it was 15 mm. In addition, the Time in the assay on Mus musculus [9] is given as 4.35 s; in the assay with Mus musculus [10], 4.48 s; in the assay with Mus musculus [11] it was 4.72 s; in the assay on Mus musculus [12], 4.55 s.

Regarding `COc1ccccc1-c1cccc(-c2nnc(SCCCCF)o2)c1`, the zone of inhibition at 50 µg/mL with Staphylococcus aureus [1] came to 15 mm; in the assay on Bacillus subtilis [3], 15 mm; in the assay with Escherichia coli [5], 12 mm; in the assay on Pseudomonas aeruginosa [7], 6 mm. The zone of inhibition at 100 µg/mL stood at 21 mm in the assay with Staphylococcus aureus [2], 20 mm in the assay on Bacillus subtilis [4], 16 mm in the assay with Escherichia coli [6] and 15 mm in the assay with Pseudomonas aeruginosa [8]. Besides, the Time in the assay on Mus musculus [9] stood at 4.9 s; with Mus musculus [10] it was 5.01 s; in the assay with Mus musculus [11], 6.17 s; in the assay with Mus musculus [12], 6.01 s.

On to `FCCCCSc1nnc(-c2cccc(-c3ccccc3F)c2)o1`, for which the zone of inhibition at 50 µg/mL in the assay with Staphylococcus aureus [1] amounted to 13 mm; with Bacillus subtilis [3], 20 mm; with Escherichia coli [5], 13 mm; in the assay on Pseudomonas aeruginosa [7], 17 mm. Also, the zone of inhibition at 100 µg/mL came out at 20 mm with Staphylococcus aureus [2], 22 mm in the assay on Bacillus subtilis [4], 19 mm with Escherichia coli [6] and 18 mm in the assay with Pseudomonas aeruginosa [8]. For the same compound, the Time in the assay on Mus musculus [9] was 4.62 s; with Mus musculus [10], 4.69 s; in the assay with Mus musculus [11] it was 4.87 s; with Mus musculus [12], 4.47 s.

`FCCCCSc1nnc(-c2cccc(-c3cccc(Cl)c3)c2)o1`: the zone of inhibition at 50 µg/mL in the assay on Staphylococcus aureus [1] worked out at 5 mm; with Bacillus subtilis [3], 15 mm; in the assay on Escherichia coli [5] it was 12 mm; with Pseudomonas aeruginosa [7], 15 mm. Moreover, the zone of inhibition at 100 µg/mL with Staphylococcus aureus [2] is 12 mm; in the assay on Bacillus subtilis [4], 20 mm; in the assay with Escherichia coli [6], 15 mm; in the assay on Pseudomonas aeruginosa [8], 20 mm. Besides, the Time in the assay on Mus musculus [9] was 5.56 s; in the assay with Mus musculus [10], 5.79 s; in the assay on Mus musculus [11], 8.35 s; in the assay on Mus musculus [12] it was 6.44 s.

Consider `COc1ccc(F)cc1-c1cccc(-c2nnc(SCCCC#N)o2)c1`, for which the zone of inhibition at 50 µg/mL with Staphylococcus aureus [1] is 7 mm; in the assay with Bacillus subtilis [3], 7 mm; with Escherichia coli [5], 10 mm; with Pseudomonas aeruginosa [7] it was 15 mm. For the same compound, the zone of inhibition at 100 µg/mL was determined as 13 mm in the assay on Staphylococcus aureus [2], 18 mm in the assay with Bacillus subtilis [4], 18 mm in the assay on Escherichia coli [6] and 18 mm with Pseudomonas aeruginosa [8]. Also, the Time in the assay on Mus musculus [9] was determined as 4.92 s; in the assay with Mus musculus [10] it was 4.86 s; in the assay with Mus musculus [11], 4.99 s; with Mus musculus [12], 4.74 s.

As to `COc1ccccc1-c1cccc(-c2nnc(SCCCC#N)o2)c1`, the zone of inhibition at 50 µg/mL worked out at 12 mm with Staphylococcus aureus [1], 17 mm in the assay on Bacillus subtilis [3], 10 mm with Escherichia coli [5] and 9 mm in the assay with Pseudomonas aeruginosa [7]. Further, the zone of inhibition at 100 µg/mL in the assay on Staphylococcus aureus [2] was 18 mm; in the assay with Bacillus subtilis [4], 20 mm; in the assay on Escherichia coli [6], 20 mm; with Pseudomonas aeruginosa [8], 20 mm. The Time amounted to 5.25 s in the assay on Mus musculus [9], 5.4 s with Mus musculus [10], 6.57 s with Mus musculus [11] and 5.59 s in the assay on Mus musculus [12].

Consider `CN[C@@H]1[C@H](O[C@H]2[C@H](O[C@H]3[C@H](O)[C@@H](O)[C@H](N=C(N)N)[C@@H](O)[C@@H]3N=C(N)N)O[C@@H](C)[C@]2(O)C=O)O[C@@H](CO)[C@H](O)[C@H]1O` [STREPTOMYCIN], for which the zone of inhibition at 50 µg/mL with Escherichia coli [5] and in the assay on Pseudomonas aeruginosa [7] was 21 mm each time. The zone of inhibition at 100 µg/mL in the assay on Escherichia coli [6] and with Pseudomonas aeruginosa [8] was 25 mm throughout.
